# Compound activity (PubChem BioAssay)
# S1P4 antag: antagonists of human S1P4 receptor; 0.26% of 220,000 active; AID 1510; O95977; S1P4-expressing cells, antagonist mode, reporter read-out; inhibition, % at 4.98 µM; in the data active = inhibition above about 29%;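 note: 0% = wells stimulated with agonist and 100% = vehicle wells without agonist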
# Target sequence (O95977 whole entry, looked up): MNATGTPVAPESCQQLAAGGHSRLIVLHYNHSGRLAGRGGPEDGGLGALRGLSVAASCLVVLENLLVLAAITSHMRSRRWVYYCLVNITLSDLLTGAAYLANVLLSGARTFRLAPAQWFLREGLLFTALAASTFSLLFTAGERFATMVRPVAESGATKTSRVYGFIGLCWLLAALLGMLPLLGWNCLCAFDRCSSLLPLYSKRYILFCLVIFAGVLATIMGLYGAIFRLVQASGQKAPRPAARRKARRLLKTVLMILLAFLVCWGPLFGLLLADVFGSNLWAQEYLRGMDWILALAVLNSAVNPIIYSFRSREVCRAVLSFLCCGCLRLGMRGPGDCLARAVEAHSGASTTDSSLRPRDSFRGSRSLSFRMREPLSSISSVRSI
# S1P3 antag: antagonists of human S1P3 receptor; AID 485; inhibition, % at 4.98 µM; 0.27% of 170,000 active; CHO S1P3 NFAT-BLA reporter, FRET fluorescence, antagonist mode;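 active = inhibition above the plate cutoff, the mean inhibition of test wells on that plate plus 3 SD, cut at about 28% in these data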;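 note: cells challenged with S1P at its EC80 of 0.8 µM; blue over green emission ratio from cleaved BLA substrate after 4 h stimulation; 0% = S1P-stimulated wells and 100% = unstimulated DMSO-only wells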
# Target sequence (Q99500 whole entry, looked up): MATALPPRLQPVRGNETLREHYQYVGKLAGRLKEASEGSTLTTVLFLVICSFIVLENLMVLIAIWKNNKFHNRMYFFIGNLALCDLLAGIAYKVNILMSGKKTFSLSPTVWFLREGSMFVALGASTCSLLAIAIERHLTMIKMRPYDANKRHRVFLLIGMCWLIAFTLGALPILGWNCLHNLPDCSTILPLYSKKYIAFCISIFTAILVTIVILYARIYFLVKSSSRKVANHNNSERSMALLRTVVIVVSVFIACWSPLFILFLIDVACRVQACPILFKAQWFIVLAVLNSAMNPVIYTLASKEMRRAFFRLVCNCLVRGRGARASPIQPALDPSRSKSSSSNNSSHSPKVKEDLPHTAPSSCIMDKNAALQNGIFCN
# Dynein transport: dynein cargo transport inhibition; 3617.4 mouse cells, GR-EGFP nuclear translocation imaging; test concentration mostly 20 µM; stimulated with dexamethasone, 1 µM; stronger effect = lower value; z-score, hits read low; 0.47% of 220,000 active; AID 1381;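 active = plate z-score of nuclear minus cytoplasmic receptor signal below a set negative limit, without overly bright fluorescence or cell loss, cut at about -3.5 in these data, passing the limit was not always enough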;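 note: z-score of nuclear minus cytoplasmic ring GR-EGFP intensity difference per well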
#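 Buffer or medium: Induction medium lacking tetracycline, stripped serum | Also added: Dexamethasone agonist, 1.0 µM final, for 30 min | Timing: 48 h induction, 1 h compound, 30 min dex at 37 °C | Detection: Formaldehyde fixation, Hoechst nuclear stain, 10x automated fluorescence imaging | Measure: Nuclear versus cytoplasmic GR-EGFP signal, averaged per well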
# S1P4 ag: activates the human S1P4 receptor | 0.35% of 220,000 active | S1P4-expressing cell line, agonist reporter assay | activation, % at 4.98 µM | O95977; in the data active = activation above about 11%;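 note: 0% = DMSO vehicle and 100% = reference agonist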
# MDM2 E3 inh: blocks human Mdm2 ubiquitin ligase activity; Q00987; cell-based MDM2 ubiquitination luciferase reporter, 2 h; 0 = plate control, 100 = twice control, blank-subtracted; signal enhancement, % at 5 µM; 0.11% of 210,000 active; AID 1230;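 active = signal enhancement of 30% or more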;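 note: luminescence tracks abundance of the self-degrading MDM2-luciferase fusion protein; higher signal means inhibition of MDM2 E3 ligase activity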
#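 Assay system: mammalian cells stably expressing self-ubiquitinating, self-degrading MDM2 E3–luciferase fusion. Quantity: 2000 cells in each well. Medium: DMEM culture medium. Compound dosing: single-point 5 µM. Timing: cell settling 4 h, compound treatment 2 h, both 37 °C. Technique: luciferase luminescence. Read-out basis: percent signal gain over controls, blank-subtracted. Benchmarks: plate controls and plate blanks.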
# Hsp70 activator: switches on Hsp70 transcription; HeLa Hsp70 promoter luciferase reporter, luminescence; scaled: vehicle 0, proteasome-inhibitor control 100%; activation, % at 10 µM; 0.04% of 200,000 active;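 active = activation above the mean across all tested compounds plus 3 SD, cutoff set per campaign, cut at about 5.5% in these data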;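 note: 100% = MG132 at 30 µM as the positive control and 0% = DMSO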
# S1P4 ag conf: confirmation of human S1P4 receptor agonists; shares compounds with S1P4 ag; S1P4 agonist cell-based reporter assay; activation, % at 4.98 µM; 7% of 740 active; AID 1523; in the data active = activation above about 12%;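 note: 0% = vehicle and 100% = full reference agonist response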
# S1P1 ag: counter-screen for S1P4 agonists: agonists of human S1P1; shares compounds with S1P4 ag; S1P1 agonist cell-based assay, activation; activation, % at 4.98 µM; 4% of 740 active; AID 1563; in the data active = activation above about 21%;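 note: 0% = vehicle wells and 100% = reference agonist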
# * hit, by the source's call; · = no result shown. The list is not random: actives were taken first. Their share in the collection is about 1.3%.
SMILES,S1P4 antag,S1P3 antag,Dynein transport,S1P4 ag,MDM2 E3 inh,Hsp70 activator,S1P4 ag conf,S1P1 ag
CCOC(=O)c1sc(-c2ccccc2)cc1NC(=O)Nc1ccccc1,-0.9,-10.5,0.619,24.7*,-7.9,-0.1,-2.4,-4.8
Cn1c(CNC(=O)OC(C)(C)C)nnc1SCc1c(Cl)cccc1Cl,-5.0,6.2,-0.231,55.8*,-15.1,·,-2.0,-10.8
CCc1nnc(NS(=O)(=O)c2ccc(Nc3ccc4nonc4c3[N+](=O)[O-])cc2)s1,-9.2,2.1,0.141,1.1,-4.3,-0.2,·,·
CC(C)N=c1scc(-c2ccco2)n1/N=C/c1ccc(O)c(O)c1,-24.6,·,-2.11,11.9*,-13.7,-0.4,22.2*,55.2*
O=C(/C=C/c1cccc([N+](=O)[O-])c1)NC(=S)Nc1cccc(NC(=O)c2ccccc2Cl)c1,0.4,3.2,-0.616,-0.5,7.1,-0.2,·,·
COc1ccc(C(=O)Nc2cccc(C(C)=O)c2)cc1S(=O)(=O)N1CCOCC1,-2.5,-15.6,-0.684,24.3*,-2.9,0.1,-1.1,-11.9
CCOC(=O)C1=CN(CC2CCCO2)C=C(C(=O)OCC)C1c1ccccc1C(F)(F)F (stereo not given),-4.9,-33.2,-0.658,1.3,1.0,-0.1,·,·
Cc1nc(-c2cccc(NS(=O)(=O)c3cccc4ccccc34)c2)cs1,4.0,·,-0.822,12.3*,-11.8,-0.1,-2.0,4.2
Cc1ccc(CCNC(=O)c2nnn(-c3cc(C)cc(C)c3)c2N)cc1,-11.6,1.1,-0.64,11.0*,2.8,-0.2,-2.0,-3.2
COc1ccc(NC(=O)CSc2nc3c(c(=O)n2-c2ccc(F)cc2)SCC3)c(OC)c1,-18.4,19.0,0.0167,13.1*,-3.0,0.7,-2.0,-9.0
COCCCn1c(=N)c(C(=O)NC2CCCCC2)cc2c(=O)n3ccccc3nc21,-24.6,·,2.17,12.9*,-18.2,0.4,3.0,2.2
Cc1nnc(SCCn2c(N3CCN(C)CC3)nc3c2c(=O)n(C)c(=O)n3C)s1,-6.6,-0.6,2.62,45.0*,-10.9,0.3,0.0,8.6
O=C(NCC1CCCO1)C(=O)c1c[nH]c2ccccc12 (stereo not given),1.9,-3.7,0.036,-0.6,3.3,0.2,·,·
O=C(c1cnc2ccc(Cl)cc2c1Cl)N1CCOCC1,-5.6,-4.2,-0.0011,25.6*,-6.6,-0.2,-1.3,-0.3
CCOC(=O)C1CCCN(C(=O)Cn2cnc3c2c(=O)n(C)c(=O)n3C)C1 (stereo not given),-3.9,3.7,0.29,-1.3,1.1,-0.4,·,·
CC12c3ccccc3C(c3ccccc31)C1C(=O)N(Cc3cccnc3)C(=O)[C@H]12 (stereo not given in full),-0.9,11.1,-0.804,39.8*,-17.0,0.1,-1.4,0.3
Cn1c(N)c(C(=O)COC(=O)c2ccc(Cl)c(S(=O)(=O)N3CCCC3)c2)c(=O)n(C)c1=O,9.8,-10.1,0.306,0.5,·,·,·,·
CCCN1CCCc2ccccc21,3.0,·,-0.0678,-1.3,-12.6,-0.3,·,·
CCOC(=O)Cn1nc(C)c(NC(=O)COc2cccc(Cl)c2)c1C,-24.1,1.4,0.2,11.9*,-12.9,-0.1,-1.2,-2.5
Cc1cc(=O)c2ccccc2n1Cc1ccccc1,-8.7,-2.4,-0.308,2.6,-9.5,-0.6,·,·
Cc1c(Cl)cccc1NC(=S)N(Cc1cccs1)C1CCCC1,-2.4,9.3,-1.13,0.1,2.8,0.1,·,·
CC(C)n1c(=N)c(C(=O)NCCc2ccccc2)cc2c(=O)n3ccccc3nc21,-14.3,-17.5,-0.0167,17.6*,23.0,-0.2,14.2*,35.8*
COC(=O)c1cc(=O)n(Cc2cccs2)c(=Nc2ccc(F)cc2)s1,21.8,-4.7,-1.61,-0.2,2.2,0.3,·,·
COc1ccc(CCNC(=O)Nc2ccccc2[N+](=O)[O-])cc1,0.8,7.0,-0.0217,20.8*,-7.3,0.0,-2.6,-1.1
Cc1cc(=O)[nH]c(N/N=C/c2c(O)n(-c3ccccc3)c(=O)c3ccccc23)n1,-0.4,10.2,-0.0343,29.2*,-1.5,-0.2,-1.1,-4.1
SMILES,S1P4 antag,S1P3 antag,Dynein transport,S1P4 ag,MDM2 E3 inh,Hsp70 activator,S1P4 ag conf,S1P1 ag
Cn1c(=O)oc2cc(S(=O)(=O)N3CCC(C(=O)NCCc4ccccc4)CC3)ccc21,-5.5,9.6,0.00519,13.9*,-1.1,·,-1.5,-7.0
O=C(Nc1ccc(N2CCOCC2)c(Cl)c1)c1c(F)c(F)c(F)c(F)c1F,-17.7,-5.9,-1.46,0.6,-6.2,-0.2,·,·
CC(C)(C)NC(=O)CN(c1cccc([N+](=O)[O-])c1)S(=O)(=O)c1ccccc1,-12.8,-19.9,-0.00835,0.7,-1.5,0.2,·,·
CC/C(O)=C1\C(=O)CCCC1=NCc1nc2ccccc2[nH]1,-9.8,8.0,0.0155,208.8*,-3.7,1.2,-2.5,0.5
O=c1[nH][nH]c(=O)n1-c1ccccc1,-14.8,10.3,-0.227,1.9,-17.3,-0.2,·,·
CC(/C=C/C(=O)c1ccc(C)cc1)=C\c1ccccc1,-16.8,·,-0.715,1.7,-13.9,0.2,·,·
COc1ccc(N2CCN(C(CNC(=O)C(=O)NCC3CCCO3)c3ccco3)CC2)cc1 (stereo not given),-7.3,-4.9,0.347,13.1*,·,-0.3,-1.7,0.2
Cc1c(NC(=O)Cn2ccc([N+](=O)[O-])n2)c(=O)n(-c2ccccc2)n1C,-3.7,·,1.04,25.0*,-9.7,0.2,-0.6,-4.4
CC(=O)Nc1nc(C(=O)Nc2c(C)n[nH]c2C)cs1,-23.1,-4.2,-0.264,14.1*,-24.7,-0.1,-1.6,2.1
CC(NC(=O)c1cnc2n(c1=O)CCS2)c1ccccc1 (stereo not given),-1.0,2.7,-0.531,-0.2,-15.1,-0.3,·,·
O=C(O)c1ccccc1C(=O)NC1CCCCNC1=O (stereo not given),-16.8,-8.8,-0.152,0.8,-1.4,·,·,·
CC/C(O)=C1\C(=O)CCCC1=NCCc1nc2ccccc2[nH]1,8.4,-29.3,2.29,-3.8,12.3,-0.4,·,·
CCC(C)NC(=O)c1cnc2n(c1=O)CCS2 (stereo not given),-6.3,-11.9,-0.655,25.0*,-69.9,0.3,-1.6,4.1
COc1ccc(NC(=O)/C(C#N)=C\c2ccc(N3CCOCC3)o2)cc1,-8.8,6.8,-1.14,2.4,-9.9,-0.2,·,·
COc1ccc(OCCSc2nc(-c3ccccc3)cc(=O)[nH]2)cc1,-4.1,-12.2,-0.132,31.1*,0.8,-0.4,-2.2,-1.9
Cc1c(C=N)c(O)n(C)c(=O)c1C#N,-16.9,-9.3,-0.676,2.8,-7.9,·,·,·
COC(=O)c1ccc(Oc2c(F)c(F)nc(N3CCOCC3)c2F)cc1,-10.2,-9.4,0.589,1.2,-10.2,-0.3,·,·
CC(=O)Nc1nc(SCc2ccc(Cl)cc2Cl)n[nH]1,9.8,·,0.841,11.6*,5.5,-0.2,-2.1,-0.5
